pIC50, pKi: −log10 of the molar value. Active and inactive are the calls of the source. No cut-off for these calls is given here.
Tests used:
[1] = target: T1, Tyrosine-protein phosphatase non-receptor type 1 (Homo sapiens, UniProt P18031); experiment: Inhibition of PTP1B
T1 sequence (P18031 whole entry): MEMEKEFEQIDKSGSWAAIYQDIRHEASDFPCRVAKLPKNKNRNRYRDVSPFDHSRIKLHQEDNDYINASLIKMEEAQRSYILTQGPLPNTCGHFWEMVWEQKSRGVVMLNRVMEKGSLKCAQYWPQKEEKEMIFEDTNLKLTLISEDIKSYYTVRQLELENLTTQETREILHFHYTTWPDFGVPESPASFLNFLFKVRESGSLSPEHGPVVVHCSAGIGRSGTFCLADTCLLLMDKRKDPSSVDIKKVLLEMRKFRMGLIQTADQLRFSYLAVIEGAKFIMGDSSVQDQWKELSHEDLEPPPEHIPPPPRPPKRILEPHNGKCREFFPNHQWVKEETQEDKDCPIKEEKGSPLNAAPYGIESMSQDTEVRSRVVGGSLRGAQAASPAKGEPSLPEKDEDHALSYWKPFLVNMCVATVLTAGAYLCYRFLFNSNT

[2] = target: T2, Tyrosine-protein phosphatase non-receptor type 2 (Homo sapiens, UniProt P17706); experiment: Inhibition of TC-PTP
T2 sequence (P17706 whole entry): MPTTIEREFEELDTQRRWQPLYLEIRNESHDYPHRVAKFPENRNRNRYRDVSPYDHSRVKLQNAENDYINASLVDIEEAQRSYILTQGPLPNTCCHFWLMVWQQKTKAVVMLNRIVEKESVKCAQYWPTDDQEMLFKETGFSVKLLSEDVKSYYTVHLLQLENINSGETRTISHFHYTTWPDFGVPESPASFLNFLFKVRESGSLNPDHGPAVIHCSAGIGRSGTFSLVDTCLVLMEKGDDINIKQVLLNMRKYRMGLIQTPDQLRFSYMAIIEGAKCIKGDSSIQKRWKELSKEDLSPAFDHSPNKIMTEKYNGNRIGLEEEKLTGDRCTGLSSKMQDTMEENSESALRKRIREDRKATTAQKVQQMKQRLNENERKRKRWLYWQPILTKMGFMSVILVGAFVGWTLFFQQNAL
Outline: (§1)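 Phosphatase activity was measured as p-nitrophenyl phosphate hydrolysis (2 mM pNPP in the reaction) over a range of inhibitor concentrations to derive IC50. Conditions were identical for all enzymes except enzyme level: PTP1B 40 nM, E. coli-expressed SHP-1 catalytic domain 100 nM, E. coli-expressed YPTP1 15 nM, LAR-D1 and TC-PTP 33 units/mL. Ki was calculated as IC50 = Ki(1+[S]/KM). Mean ± SD of two or more experiments.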

[3] = target: Tyrosine-protein phosphatase non-receptor type 6 (Homo sapiens, UniProt P29350); experiment: Inhibition of SHP1 catalytic domain expressed in Escherichia coli; outline: as §1
Sequence of Tyrosine-protein phosphatase non-receptor type 6 (P29350 whole entry, the tested form may be a part): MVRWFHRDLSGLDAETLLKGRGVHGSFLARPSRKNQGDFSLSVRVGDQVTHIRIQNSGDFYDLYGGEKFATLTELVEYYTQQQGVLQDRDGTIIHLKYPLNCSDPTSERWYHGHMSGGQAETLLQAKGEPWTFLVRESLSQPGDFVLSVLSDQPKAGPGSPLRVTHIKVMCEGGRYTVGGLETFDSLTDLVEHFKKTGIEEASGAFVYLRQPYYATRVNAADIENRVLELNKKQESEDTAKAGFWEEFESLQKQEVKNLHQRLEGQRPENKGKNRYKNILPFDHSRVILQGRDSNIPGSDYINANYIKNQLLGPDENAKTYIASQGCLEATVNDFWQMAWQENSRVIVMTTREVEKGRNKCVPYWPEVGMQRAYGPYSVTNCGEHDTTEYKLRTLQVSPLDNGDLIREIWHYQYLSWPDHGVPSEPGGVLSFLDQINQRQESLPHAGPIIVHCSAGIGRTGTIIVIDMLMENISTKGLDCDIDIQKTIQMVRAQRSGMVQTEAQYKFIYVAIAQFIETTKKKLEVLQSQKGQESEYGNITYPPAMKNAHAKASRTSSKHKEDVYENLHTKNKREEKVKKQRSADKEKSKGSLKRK

[4] = target: Receptor-type tyrosine-protein phosphatase F (Homo sapiens, UniProt P10586); experiment: Inhibition of membrane proximal catalytic domain of LAR; outline: as §1
Sequence of Receptor-type tyrosine-protein phosphatase F (P10586 whole entry, the tested form may be a part): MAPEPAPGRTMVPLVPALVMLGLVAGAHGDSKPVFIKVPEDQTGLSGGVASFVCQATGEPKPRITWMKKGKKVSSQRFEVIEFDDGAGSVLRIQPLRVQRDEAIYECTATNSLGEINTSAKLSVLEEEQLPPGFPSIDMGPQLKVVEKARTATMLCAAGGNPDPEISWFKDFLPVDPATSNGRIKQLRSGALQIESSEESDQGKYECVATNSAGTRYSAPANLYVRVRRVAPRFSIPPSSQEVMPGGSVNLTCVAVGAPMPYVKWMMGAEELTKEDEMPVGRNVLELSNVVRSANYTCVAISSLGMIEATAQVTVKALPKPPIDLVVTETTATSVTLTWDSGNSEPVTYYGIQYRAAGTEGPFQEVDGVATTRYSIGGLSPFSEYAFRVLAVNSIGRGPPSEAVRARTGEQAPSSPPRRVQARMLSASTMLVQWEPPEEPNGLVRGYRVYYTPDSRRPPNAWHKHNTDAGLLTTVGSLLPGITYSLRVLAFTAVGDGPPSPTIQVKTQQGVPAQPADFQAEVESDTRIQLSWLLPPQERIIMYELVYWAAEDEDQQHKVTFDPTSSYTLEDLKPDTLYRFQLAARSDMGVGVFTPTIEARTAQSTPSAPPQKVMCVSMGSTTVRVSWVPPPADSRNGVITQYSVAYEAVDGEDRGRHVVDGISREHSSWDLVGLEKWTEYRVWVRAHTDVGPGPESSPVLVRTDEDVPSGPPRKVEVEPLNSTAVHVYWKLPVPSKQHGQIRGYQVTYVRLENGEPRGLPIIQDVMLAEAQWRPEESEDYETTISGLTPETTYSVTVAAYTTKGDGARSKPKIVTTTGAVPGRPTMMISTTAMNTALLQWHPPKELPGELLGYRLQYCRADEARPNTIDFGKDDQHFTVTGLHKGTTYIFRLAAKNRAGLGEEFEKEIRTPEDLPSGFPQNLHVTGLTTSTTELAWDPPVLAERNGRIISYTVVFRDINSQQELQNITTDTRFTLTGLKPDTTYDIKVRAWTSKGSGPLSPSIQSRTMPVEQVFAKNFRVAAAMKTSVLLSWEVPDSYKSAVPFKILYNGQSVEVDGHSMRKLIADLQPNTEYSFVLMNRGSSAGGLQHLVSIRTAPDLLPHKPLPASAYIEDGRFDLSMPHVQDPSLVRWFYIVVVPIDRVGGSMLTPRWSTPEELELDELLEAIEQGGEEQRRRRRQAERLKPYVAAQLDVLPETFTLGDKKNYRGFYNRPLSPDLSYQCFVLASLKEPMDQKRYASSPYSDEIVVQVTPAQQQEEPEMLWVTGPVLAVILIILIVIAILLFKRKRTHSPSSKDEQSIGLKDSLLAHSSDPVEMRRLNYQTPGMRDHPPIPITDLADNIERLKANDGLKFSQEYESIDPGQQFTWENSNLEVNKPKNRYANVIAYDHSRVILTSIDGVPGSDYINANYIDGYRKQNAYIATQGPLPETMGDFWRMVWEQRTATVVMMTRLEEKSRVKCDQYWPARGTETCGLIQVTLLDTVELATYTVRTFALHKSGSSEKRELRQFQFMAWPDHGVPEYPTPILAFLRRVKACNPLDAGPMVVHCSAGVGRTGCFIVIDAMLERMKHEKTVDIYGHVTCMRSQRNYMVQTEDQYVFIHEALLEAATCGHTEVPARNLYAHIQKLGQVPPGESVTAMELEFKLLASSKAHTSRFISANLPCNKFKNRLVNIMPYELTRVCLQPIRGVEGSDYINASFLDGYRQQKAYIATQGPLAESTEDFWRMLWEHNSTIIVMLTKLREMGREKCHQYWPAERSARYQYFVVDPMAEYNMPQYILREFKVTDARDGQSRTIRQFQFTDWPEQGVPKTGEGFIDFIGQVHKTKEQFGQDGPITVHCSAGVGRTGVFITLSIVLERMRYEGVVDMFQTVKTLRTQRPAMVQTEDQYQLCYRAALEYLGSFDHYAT

[5] = Inhibition of Yersinia YOP
Outline: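 Purchased YOP enzyme at 50 units (manufacturer's definition)/mL, with p-nitrophenyl phosphate substrate at 2 mM in the reaction mixture. pNPP hydrolase activity was measured across a range of inhibitor concentrations to derive IC50. Ki was obtained from IC50 = Ki(1 + [S]/KM). Values are mean and SD of two or more experiments.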

[6] = Inhibition of yeast PTP1; design: species or system Saccharomyces cerevisiae; outline: as §1
[7] = Selectivity for PTP1B over TC-PTP
[8] = Selectivity for PTP1B over membrane proximal catalytic domain of LAR
[9] = Selectivity for PTP1B over yeast PTP1
Mus musculus [10] = experiment: Antiobesity activity in high fat diet-induced obese C57BL/6J Jms Slc mouse model assessed as body weight gain at 143 mg/kg/day, po for 4 weeks administered with high fat diet (Rvb= 4.88 +/- 0.46 g); assay type: functional
Outline: (§2)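 Male C57BL/6J Jms Slc mice were acclimatized 1 wk on low-fat diet (10% kcal fat), then fed high-fat diet (45% kcal fat) ad libitum for 8 wk. They were split into groups of equal mean body weight and given HFD or HFD with drug mixed into the food (2.0 g/kg diet; DMSO plus 1% aqueous polyglycerol fatty acid ester) for 4 wk. Read-outs: weight gain and feed efficiency (weight gain/kcal ×100).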

Mus musculus [11] = experiment: Antiobesity activity in high fat diet-induced obese C57BL/6J Jms Slc mouse model assessed as decrease in body weight gain per kilocalories of food intake at 143 mg/kg/day, po for 4 weeks administered with high fat diet; assay type: functional; design: scale not given: the % may be the effect or the level left; outline: as §2
Mus musculus [12] = experiment: Antiobesity activity in high fat diet-induced obese C57BL/6J Jms Slc mouse model assessed as epididymal fat at 143 mg/kg/day, po for 4 weeks administered with high fat diet followed by 5 days recovery period on their own high fat diet with drug (Rvb= 1.87 +/- 0.08 g); assay type: functional
Outline: (§3)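 Obesity was induced by HFD (45% kcal fat) for 8 wk, followed by 4 wk of HFD or HFD with drug in the diet (2.0 g/kg diet). After the glucose tolerance test, mice stayed on their diets for 5 d more and were fasted overnight. Epididymal and retroperitoneal fat pads were excised and weighed. Significance versus HFD by one-way ANOVA.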

Mus musculus [13] = experiment: Antiobesity activity in high fat diet-induced obese C57BL/6J Jms Slc mouse model assessed as retroperitoneal fat at 143 mg/kg/day, po for 4 weeks administered with high fat diet followed by 5 days recovery period on their own high fat diet with drug (Rvb= 0.69 +/- 0.06 g); assay type: functional; outline: as §3
Mus musculus [14] = experiment: Hypoglycemic activity in high fat diet-induced obese C57BL/6J Jms Slc mouse model assessed as reduction in fasting blood glucose level at 143 mg/kg/day, po for 4 weeks administered with high fat diet measured after 6 hrs of fasting; assay type: functional, organism-based
Outline: (§4)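 After 8 wk of HFD and 4 wk of HFD with drug in the diet (2.0 g/kg diet), mice were fasted 6 h. Fasting blood glucose was taken at 0 min, glucose was then injected intraperitoneally, and tail blood was sampled at timed intervals up to 120 min.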

Mus musculus [15] = experiment: Hypoglycemic activity in high fat diet-induced obese C57BL/6J Jms Slc mouse model at 143 mg/kg/day, po for 4 weeks administered with high fat diet by glucose tolerance test; assay type: functional, organism-based; outline: as §4
Mus musculus [16] = experiment: Hypoglycemic activity in high fat diet-induced obese C57BL/6J Jms Slc mouse model assessed as total cholesterol level at 143 mg/kg/day, po for 4 weeks administered with high fat diet followed by 5 days recovery period on their own high fat diet with drug (Rvb= 152 +/- 6 mg/dL); assay type: functional
Outline: (§5)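 HFD-obese mice (8 wk HFD) received HFD with drug in the diet (2.0 g/kg diet) for 4 wk, then continued 5 d on their diets. After an overnight fast and anesthesia, blood was taken by cardiac puncture. Serum triglyceride and total cholesterol were measured by enzymatic kits, and NEFA by a half-micro test kit. Mean ± SD, n = 8/group; one-way ANOVA.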

Mus musculus [17] = experiment: Hypoglycemic activity in high fat diet-induced obese C57BL/6J Jms Slc mouse model assessed as triglyceride level at 143 mg/kg/day, po for 4 weeks administered with high fat diet followed by 5 days recovery period on their own high fat diet with drug (Rvb= 124 +/- 16 mg/dL); assay type: functional; outline: as §5
Mus musculus [18] = experiment: Hypoglycemic activity in high fat diet-induced obese C57BL/6J Jms Slc mouse model assessed as non-esterified free fatty acid level at 143 mg/kg/day, po for 4 weeks administered with high fat diet followed by 5 days recovery period on their own high fat diet with drug (Rvb= 0.71 +/- 0.22 mM); assay type: functional; outline: as §5

Molecule O=C1NC(=O)/C(=C/c2ccc(OCc3ccc(F)cc3)c(Br)c2)S1 has a pIC50 [1] of 4.96.

For O=C1NC(=O)/C(=C/c2cc(Br)ccc2OCc2ccccc2C(F)(F)F)S1, the pIC50 [1] was 5.10.

With O=C1NC(=O)/C(=C/c2ccc(OCc3ccc(C(F)(F)F)cc3)cc2)S1 the pIC50 [1] was 4.85.

With O=C1NC(=O)/C(=C/c2cc(F)ccc2OCc2cc(C(F)(F)F)cc(C(F)(F)F)c2)S1 the pIC50 [1] was 5.10.

O=C1NC(=O)/C(=C/c2ccc(OCc3ccc(C(F)(F)F)cc3)c(Br)c2)S1 gave a pIC50 [1] of 5.30.

In the case of O=C1NC(=O)/C(=C/c2cc(Br)ccc2OCc2cc(C(F)(F)F)cc(C(F)(F)F)c2)S1, the pIC50 [1] was 5.30, the pKi [1] was 5.68 and the pIC50 [2] was 4.80. For the same molecule, the pKi [2] was 5.35, the pIC50 [3] was 5.24 and the pKi [3] was 5.66. It also gave a pIC50 [4] of less than 4.00, a pIC50 [5] of 5.22 and a pIC50 [6] of 4.74. The pKi [6] was 5.11, the fold change (FC) [7] was 2.2 and the fold change (FC) [8] was greater than 20. For the same molecule, the fold change (FC) [9] was 3.7, the Activity (Mus musculus [10]) was 2.16 g and the Activity (Mus musculus [11]) was 0.68%. For the same molecule, the Activity (Mus musculus [12]) was 1.27 g, the Activity (Mus musculus [13]) was 0.42 g and the Activity (Mus musculus [14]) was “inactive”. For the same molecule, the Activity (Mus musculus [15]) was “Active”, the Activity (Mus musculus [16]) was 125 mg/dL and the Activity (Mus musculus [17]) was 78 mg/dL. The Activity (Mus musculus [18]) was 0.22 mM.

O=C1NC(=O)/C(=C/c2cc(F)ccc2OCc2ccc(C(F)(F)F)cc2)S1 gave a pIC50 [1] of 4.82.

With O=C1NC(=O)/C(=C/c2cc(Br)ccc2OCc2cccc(C(F)(F)F)c2)S1 the pIC50 [1] was 5.10.

O=C1NC(=O)/C(=C/c2ccc(OCc3ccccc3)c(Br)c2)S1 showed a pIC50 [1] of 4.82.

For O=C1NC(=O)/C(=C/c2ccc(OCc3ccc(C(F)(F)F)cc3)c(-c3ccccc3)c2)S1, the pIC50 [1] was 5.22.

In the case of O=C1NC(=O)/C(=C/c2cc(Br)ccc2OCc2ccccc2)S1, the pIC50 [1] was 5.05.

O=C1NC(=O)/C(=C/c2ccc(OCc3ccc(F)cc3)cc2)S1 gave a pIC50 [1] of 4.17.

CN(CCOc1ccc(CC2SC(=O)NC2=O)cc1)c1ccccn1 (stereo unspecified) [ROSIGLITAZONE] showed a pIC50 [1] of 3.40.

Molecule O=C1NC(=O)/C(=C/c2ccc(OCc3ccccc3)cc2)S1 has a pIC50 [1] of 4.19.

O=C1NC(=O)/C(=C/c2cc(Br)ccc2OCc2ccc(C(F)(F)F)cc2)S1 gave a pIC50 [1] of 5.10.

Molecule CCc1ccc(CCOc2ccc(CC3SC(=O)NC3=O)cc2)nc1 (stereo unspecified) [PIOGLITAZONE] has a pIC50 [1] of 3.66.

For O=C1NC(=O)/C(=C/c2cc(-c3ccccc3)ccc2OCc2ccccc2)S1, the pIC50 [1] was 4.80.

In the case of Cc1c(C)c2c(c(C)c1O)CCC(C)(COc1ccc(CC3SC(=O)NC3=O)cc1)O2 (stereo unspecified) [TROGLITAZONE], the pIC50 [1] was 4.26.

With O=C1NC(=O)/C(=C/c2ccc(OCc3ccccc3)c(-c3ccccc3)c2)S1 the pIC50 [1] was 5.05.

O=C1NC(=O)/C(=C/c2cc(Br)ccc2OCc2ccc(F)cc2)S1 gave a pIC50 [1] of 4.64.
